Reference: ChEMBL document CHEMBL4196167, “Ansamycins with Antiproliferative and Antineuroinflammatory Activity from Moss-Soil-Derived Streptomyces cacaoi subsp. asoensis H2S5” (J Nat Prod, 2018)
Activity calls are given as the source filed them. The calls are words filed in the database; no cut-off is given here.

How the values were obtained:
PC-3 = test: Cytotoxicity against human PC3 cells after 72 hrs by sulforhodamine B assay; type: functional, cell-based; conditions: PC-3, 72 h
Procedure, shortened: (§1)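 SRB assay. Exponentially growing cells at 2.5 × 10^4 cells/mL attached, then given fresh medium with a range of concentrations for 72 h at 37 °C; four replicate wells; 0.1% DMSO negative control, doxorubicin reference. Fixed in cold 10% TCA 1 h at 4 °C, stained with 0.4% SRB, dye dissolved in 10 mM Tris, A560; viability relative to control; IC50 from dose–response curves.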

HepG2 [1] = test: Cytotoxicity against human HepG2 cells after 72 hrs by sulforhodamine B assay; type: functional, cell-based; conditions: HepG2, 72 h; procedure, shortened: as §1
HepG2 [2] = test: Induction of apoptosis in human HepG2 cells assessed as chromatin condensation at 5 to 10 uM after 48 hrs by Hoechst 33342 staining based fluorescence microscopic analysis; type: functional, cell-based
Procedure, shortened: (§2)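 1 × 10^6 HepG2 cells on coverslips treated 48 h at 1.0, 5.0 or 10 μM; DMSO control. Fixed 30 min in 4% paraformaldehyde, Hoechst 33342 stained 10 min at room temperature in the dark, PBS-washed, nuclear morphology viewed by fluorescence microscopy.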

HepG2 [3] = test: Induction of apoptosis in human HepG2 cells assessed as cell shrinkage at 5 to 10 uM after 48 hrs by Hoechst 33342 staining based fluorescence microscopic analysis; type: functional; procedure, shortened: as §2
HepG2 [4] = test: Induction of apoptosis in human HepG2 cells assessed as early apoptotic cells at 0.5 uM after 48 hrs by annexin-V-FITC/propidium iodide staining based flow cytometry (reference value: 0.33%); type: functional
HepG2 [5] = test: Induction of apoptosis in human HepG2 cells assessed as late apoptotic cells at 0.5 uM after 48 hrs by annexin-V-FITC/propidium iodide staining based flow cytometry (reference value: 0.51%); type: functional
HepG2 [6] = test: Induction of apoptosis in human HepG2 cells assessed as necrotic cells at 0.5 uM after 48 hrs by annexin-V-FITC/propidium iodide staining based flow cytometry (reference value: 1.82%); type: functional
HepG2 [7] = test: Induction of apoptosis in human HepG2 cells assessed as early apoptotic cells at 1 uM after 48 hrs by annexin-V-FITC/propidium iodide staining based flow cytometry (reference value: 0.33%); type: functional
HepG2 [8] = test: Induction of apoptosis in human HepG2 cells assessed as late apoptotic cells at 1 uM after 48 hrs by annexin-V-FITC/propidium iodide staining based flow cytometry (reference value: 0.51%); type: functional
HepG2 [9] = test: Induction of apoptosis in human HepG2 cells assessed as necrotic cells at 1 uM after 48 hrs by annexin-V-FITC/propidium iodide staining based flow cytometry (reference value: 1.82%); type: functional
HepG2 [10] = test: Induction of apoptosis in human HepG2 cells assessed as early apoptotic cells at 5 uM after 48 hrs by annexin-V-FITC/propidium iodide staining based flow cytometry (reference value: 0.33%); type: functional
HepG2 [11] = test: Induction of apoptosis in human HepG2 cells assessed as late apoptotic cells at 5 uM after 48 hrs by annexin-V-FITC/propidium iodide staining based flow cytometry (reference value: 0.51%); type: functional
HepG2 [12] = test: Induction of apoptosis in human HepG2 cells assessed as necrotic cells at 5 uM after 48 hrs by annexin-V-FITC/propidium iodide staining based flow cytometry (reference value: 1.82%); type: functional
HepG2 [13] = test: Cell cycle arrest in human HepG2 cells assessed as accumulation at G1-phase at 0.5 uM after 24 hrs by propidium iodide staining based flow cytometry (reference value: 62.3%); type: functional
Procedure, shortened: (§3)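 HepG2 cells exposed 24 h to 0.5, 1.0 or 5.0 μM, with DMSO control; washed in cold PBS, fixed in ice-cold 95% ethanol at 4 °C for at least 2 h, then PI-stained 30 min at 37 °C. Cell-cycle phases read by flow cytometry on 10 000 cells per sample; three independent experiments.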

HepG2 [14] = test: Cell cycle arrest in human HepG2 cells assessed as accumulation at S-phase at 0.5 uM after 24 hrs by propidium iodide staining based flow cytometry (reference value: 25.5%); type: functional; procedure, shortened: as §3
HepG2 [15] = test: Cell cycle arrest in human HepG2 cells assessed as accumulation at G2-phase at 0.5 uM after 24 hrs by propidium iodide staining based flow cytometry (reference value: 9.61%); type: functional; procedure, shortened: as §3
HepG2 [16] = test: Cell cycle arrest in human HepG2 cells assessed as accumulation at G1-phase at 1 uM after 24 hrs by propidium iodide staining based flow cytometry (reference value: 62.3%); type: functional; procedure, shortened: as §3
HepG2 [17] = test: Cell cycle arrest in human HepG2 cells assessed as accumulation at S-phase at 1 uM after 24 hrs by propidium iodide staining based flow cytometry (reference value: 25.5%); type: functional; procedure, shortened: as §3
HepG2 [18] = test: Cell cycle arrest in human HepG2 cells assessed as accumulation at G2-phase at 1 uM after 24 hrs by propidium iodide staining based flow cytometry (reference value: 9.61%); type: functional; procedure, shortened: as §3
HepG2 [19] = test: Cell cycle arrest in human HepG2 cells assessed as accumulation at G1-phase at 5 uM after 24 hrs by propidium iodide staining based flow cytometry (reference value: 62.3%); type: functional; procedure, shortened: as §3
HepG2 [20] = test: Cell cycle arrest in human HepG2 cells assessed as accumulation at S-phase at 5 uM after 24 hrs by propidium iodide staining based flow cytometry (reference value: 25.5%); type: functional; procedure, shortened: as §3
HepG2 [21] = test: Cell cycle arrest in human HepG2 cells assessed as accumulation at G2-phase at 5 uM after 24 hrs by propidium iodide staining based flow cytometry (reference value: 9.61%); type: functional; procedure, shortened: as §3
BV-2 = test: Inhibition of LPS-induced nitric oxide production in mouse BV2 cells after 24 hrs by Griess assay; type: functional, cell-based; conditions: BV-2, 24 h
Procedure, shortened: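 BV-2 murine microglia in DMEM with 10% heat-inactivated FBS, seeded at 2 × 10^4/well and grown 24 h. Given compound at five concentrations with 1 μg/mL LPS (E. coli 0111:B4) for 24 h; quercetin reference. Supernatant nitrite measured by Griess reagents I and II at A540 against a sodium nitrite standard curve; IC50 as concentration halving NO.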

[22] = Cytotoxicity against LPS-induced mouse BV2 cells assessed as cell viability after 24 hrs by MTT assay; type: cell-based, BV-2; set-up: concentration or dose not given beside the values; conditions: read-out: Activity
Procedure, shortened: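 BV-2 cells seeded at 2 × 10^3 per 100 μL and grown 24 h, then given compound at various concentrations plus LPS for 24 h; DMSO alone as negative control. MTT (5 mg/mL stock, 10 μL) added for 4 h at 37 °C, lysed overnight in SDS/[…]/HCl buffer, absorbance 570 nm.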

SMILES	IC50 (BV-2) [nM]	IC50 (PC-3) [nM]	IC50 (HepG2 [1]) [nM]	viability at 24 h [22] [%]	also measured
CO[C@H]1/C=C/C=C/C=C/C[C@H](OC(=O)[C@@H](C)NC(=O)C2CCCCC2)[C@H](C)[C@@H](O)/C(C)=C\CCc2cc(O)cc(c2)NC(=O)C1 [TRIENOMYCIN A]	20	400	200	95.2	–
CO[C@H]1/C=C/C=C/C=C/C[C@H](O)[C@H](C)[C@@H](OC(=O)[C@@H](C)NC(=O)C2CCCCC2)/C(C)=C\CCc2cc(O)cc(c2)NC(=O)C1	300	10200	17600	93.1	–
O=c1c(O)c(-c2ccc(O)c(O)c2)oc2cc(O)cc(O)c12 [QUERCETIN]	2400	–	–	99.2	–
CO[C@H]1/C=C/C=C/C=C/C[C@H](OC(=O)[C@@H](C)NC(=O)C2=CCCCC2)[C@H](C)[C@@H](O)/C(C)=C\CCc2cc(O)cc(c2)NC(=O)C1	30	700	200	94.3	–
COc1cccc2c1C(=O)c1c(O)c3c(c(O)c1C2=O)C[C@@](O)(C(=O)CO)C[C@@H]3O[C@H]1C[C@H](N)[C@H](O)[C@H](C)O1 [DOXORUBICIN]	–	800	700	–	–

Further lines, with some results ahead:

IC50 (BV-2) [nM]	SMILES	IC50 (PC-3) [nM]	IC50 (HepG2 [1]) [nM]	viability at 24 h [22] [%]	also measured
90	CO[C@H]1/C=C/C=C/C=C/C[C@H](OC(=O)[C@@H](C)NC(=O)CCCC(C)C)[C@H](C)[C@@H](O)/C(C)=C\CCc2cc(O)cc(c2)NC(=O)C1	2700	100	83.8	Activity (HepG2 [2]): Active; Activity (HepG2 [3]): Active; Activity (HepG2 [4]): 5.11%; Activity (HepG2 [5]): 1.25%; Activity (HepG2 [6]): 1.98%; Activity (HepG2 [7]): 9.53%; Activity (HepG2 [8]): 1.66%; Activity (HepG2 [9]): 2.1%; Activity (HepG2 [10]): 17.63%; Activity (HepG2 [11]): 5.67%; Activity (HepG2 [12]): 3.66%; Activity (HepG2 [13]): 59.1%; Activity (HepG2 [14]): 24.7%; Activity (HepG2 [15]): 14.2%; Activity (HepG2 [16]): 37.1%; Activity (HepG2 [17]): 34.5%; Activity (HepG2 [18]): 12.4%; Activity (HepG2 [19]): 42.4%; Activity (HepG2 [20]): 38.6%; Activity (HepG2 [21]): 12.6%
1700	CCCC(=O)N[C@H](C)C(=O)O[C@H]1C/C=C/C=C/C=C/[C@H](OC)CC(=O)Nc2cc(O)cc(c2)CC/C=C(/C)[C@H](O)[C@H]1C	4500	3000	96	–
8300	CC.CO[C@H]1/C=C/C=C/C=C/C[C@H](O)[C@H](C)[C@@H](OC(=O)[C@@H](C)NC(=O)CC(C)C)/C(C)=C\CCc2cc(O)cc(c2)NC(=O)C1	11900	20500	83.1	–
1100	CO[C@H]1/C=C/C=C/C=C/C[C@H](OC(=O)[C@@H](C)NC(=O)CC(C)C)[C@H](C)[C@@H](O)/C(C)=C\CCc2cc(O)cc(c2)NC(=O)C1	4500	1000	92.7	–
2900	CO[C@H]1/C=C/C=C/C=C/C[C@H](OC(=O)[C@@H](C)NC(=O)C(C)C)[C@H](C)[C@@H](O)/C(C)=C\CCc2cc(O)cc(c2)NC(=O)C1	4400	400	85.4	–
180	CO[C@H]1/C=C/C=C/C=C/C[C@H](OC(=O)[C@@H](C)NC(=O)CCC(C)C)[C@H](C)[C@@H](O)/C(C)=C\CCc2cc(O)cc(c2)NC(=O)C1	4200	200	82.5	–
480	CCC(C)C(=O)N[C@H](C)C(=O)O[C@H]1C/C=C/C=C/C=C/[C@H](OC)CC(=O)Nc2cc(O)cc(c2)CC/C=C(/C)[C@H](O)[C@H]1C (some centres undefined)	2600	500	76.3	–
